ChEMBL document CHEMBL1240401, “Population pharmacokinetic comparison and pharmacodynamic breakpoints of ceftazidime in cystic fibrosis patients and healthy volunteers” (Antimicrob Agents Chemother, 2010)

How the values were obtained:
[1] = Volume of distribution at steady state in cystic fibrosis patient at 2 gram, iv administered in 5 mins infusion; assay type: ADME, organism-based; conditions: human, in vivo, read-out: Vdss
Outline: (§1)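 Single-dose, single-centre, open, parallel-group trial in CF patients (n = 8) and healthy volunteers (n = 7). Each subject received 2 g ceftazidime by 5-min IV infusion; three CF patients received 1.5, 1 or 3 g instead. Venous plasma was sampled from 0 min to 12 h after the end of infusion. Drug was read at 275 nm (linear 0.6–200 mg/liter). Noncompartmental parameters were not body-size scaled.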

Homo sapiens [2] = assay: Volume of distribution at steady state in healthy human subjects at 2 gram, iv administered in 5 mins infusion; assay type: ADME, organism-based; conditions: in vivo; outline: as §1
Homo sapiens [3] = assay: fT>MIC in healthy human subjects at 6 gram/70kg, iv administered as 12 mg/l infusion every 6 hrs; assay type: functional
Outline: (§2)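 Monte Carlo simulation from the population PK model, using allometric scaling by fat-free mass. All regimens gave 6 g per 70 kg WT daily, as 30-min infusions q8h or q6h, prolonged 4–5-h infusions, or continuous infusion. Protein binding was assumed to be 11%, so only the non-protein-bound fraction counts. The PK-PD breakpoint was the MIC with target-attainment probability ≥90%.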

[4] = Total clearance in healthy human subjects at 2 gram, iv administered in 5 mins infusion; assay type: ADME, organism-based; conditions: in vivo; outline: as §1
[5] = Total clearance in healthy human subjects at […], iv administered 20 mins infusion; assay type: ADME, organism-based; conditions: in vivo
[6] = Terminal half life in cystic fibrosis patient at 2 gram, iv administered in 5 mins infusion; assay type: ADME, organism-based; conditions: human, in vivo, read-out: beta t1/2 (converted); outline: as §1
[7] = Terminal half life in healthy human subjects at […], iv administered 20 mins infusion; assay type: ADME, organism-based; conditions: in vivo, read-out: beta t1/2 (converted)
Homo sapiens [8] = assay: fT>MIC in cystic fibrosis patient at 6 gram/70kg, iv administered as 6 mg/l infusion every 6 hrs; assay type: functional; outline: as §2
[9] = Mean residence time in healthy human subjects at 2 gram, iv administered in 5 mins infusion; assay type: ADME, organism-based; conditions: in vivo; outline: as §1
Homo sapiens [10] = assay: fT>MIC in cystic fibrosis patient at 6 gram/70kg, iv administered as 6 mg/l infusion
[11] = Total clearance in juveline to adult cystic fibrosis patient; assay type: ADME, organism-based; conditions: human, in vivo
Homo sapiens [12] = assay: fT>MIC in healthy human subjects at 6 gram/70kg, iv administered as 4 mg/l infusion every 6 hrs; assay type: functional; outline: as §2
[13] = Cmax in cystic fibrosis patient at 2 gram, iv administered in 5 mins infusion; assay type: ADME, organism-based; parameters: route intravenous; conditions: human, in vivo; outline: as §1
[14] = Renal clearance in healthy human subjects; assay type: ADME, organism-based, Kidney; conditions: in vivo, read-out: CL_renal
[15] = Total clearance in cystic fibrosis patient at […], iv administered 20 mins infusion; assay type: ADME, organism-based; conditions: human, in vivo
Homo sapiens [16] = assay: fT>MIC in cystic fibrosis patient at 6 gram/70kg, iv administered as 1 mg/l infusion every 8 hrs; assay type: functional; outline: as §2
[17] = Terminal half life in healthy human subjects at 2 gram, iv administered in 5 mins infusion; assay type: ADME, organism-based; conditions: in vivo, read-out: beta t1/2 (converted); outline: as §1
Homo sapiens [18] = assay: fT>MIC in cystic fibrosis patient at 6 gram/70kg, iv administered as 2 mg/l infusion every 6 hrs; assay type: functional; outline: as §2
[19] = Renal clearance in cystic fibrosis patient; assay type: ADME, organism-based, Kidney; conditions: human, in vivo; read-out: CL_renal
[20] = Mean residence time in cystic fibrosis patient at 2 gram, iv administered in 5 mins infusion; assay type: ADME, organism-based; conditions: human, in vivo; outline: as §1
[21] = Total clearance in cystic fibrosis patient at 2 gram, iv administered in 5 mins infusion; assay type: ADME, organism-based; conditions: human, in vivo; outline: as §1
[22] = Terminal half life in cystic fibrosis patient at […], iv administered 20 mins infusion; assay type: ADME, organism-based; conditions: human, in vivo, read-out: beta t1/2 (converted)
[23] = Cmax in healthy human subjects at 2 gram, iv administered in 5 mins infusion; assay type: ADME, organism-based; parameters: route intravenous; conditions: in vivo; outline: as §1
[24] = Total clearance in cystic fibrosis patient; assay type: ADME, organism-based; conditions: human, in vivo
Homo sapiens [25] = assay: fT>MIC in healthy human subjects at 6 gram/70kg, iv administered as 3 mg/l infusion every 8 hrs; assay type: functional; outline: as §2
Homo sapiens [26] = assay: fT>MIC in healthy human subjects at 6 gram/70kg, iv administered as 8 mg/l infusion every 8 hrs; assay type: functional; outline: as §2

Structure (SMILES): CC(C)(O/N=C(\C(=O)N[C@@H]1C(=O)N2C(C(=O)[O-])=C(C[n+]3ccccc3)CS[C@H]12)c1csc(N)n1)C(=O)O [CEFTAZIDIME]
- Vd [1]: 9.14 L
- Vdss (Homo sapiens [2]): 14.3 L
- fT>MIC (Homo sapiens [3]): >=40%
- clearance [4]: 110 mL/min
- clearance [5]: 101 mL/min
- half-life [6]: 1.48 h
- half-life [7]: 1.76 h
- fT>MIC (Homo sapiens [8]): >=40%
- MRT [9]: 2.1 h
- fT>MIC (Homo sapiens [10]): >=40%
- clearance [11]: 133 mL/min
- fT>MIC (Homo sapiens [12]): >=65%
- Cmax [13]: 445 µg/mL
- CL renal [14]: 100 mL/min
- clearance [15]: 142 mL/min
- fT>MIC (Homo sapiens [16]): >=65%
- half-life [17]: 1.94 h
- fT>MIC (Homo sapiens [18]): >=65%
- CL renal [19]: 125 mL/min
- MRT [20]: 1.54 h
- clearance [21]: 89.5 mL/min
- half-life [22]: 1.5 h
- Cmax [23]: 210 µg/mL
- clearance [24]: 127 mL/min
- fT>MIC (Homo sapiens [25]): >=65%
- fT>MIC (Homo sapiens [26]): >=40%
